Hits are enriched below; roughly 2.2% of the tested compounds scored in any of these assays.
Bim-Mcl-1: disrupts Bim peptide binding to human Mcl-1 | AID 1009 | Bead-based flow cytometry, Bim peptide-Mcl-1 binding | hit rate 0.1% among 190,000 | Q07820 | inhibition, % at 10 µM; in the data active = inhibition above about 40%;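 note: 0% = no compound tracer wells and 100% = peptide blocker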
Target sequence (Q07820 whole entry, looked up): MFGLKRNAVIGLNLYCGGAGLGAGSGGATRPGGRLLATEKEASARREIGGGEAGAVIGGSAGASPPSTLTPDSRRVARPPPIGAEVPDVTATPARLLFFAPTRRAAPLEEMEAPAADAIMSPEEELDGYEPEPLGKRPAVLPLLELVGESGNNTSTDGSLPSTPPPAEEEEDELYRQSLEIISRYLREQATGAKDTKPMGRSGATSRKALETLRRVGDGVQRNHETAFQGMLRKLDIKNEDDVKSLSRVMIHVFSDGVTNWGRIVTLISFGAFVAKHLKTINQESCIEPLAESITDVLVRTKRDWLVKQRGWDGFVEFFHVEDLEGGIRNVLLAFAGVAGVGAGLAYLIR
Mcl1 Bid PPI: Mcl-1/Bid interaction inhibition; AID 1021; inhibition, % at 21.7 µM; hit rate 0.97% among 220,000; Q07820; TR-FRET Mcl-1/Bid-Dy647 peptide binding, 1536-well;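 active = compounds that cut the binding signal by more than half at the single screening dose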;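 note: His-tagged Mcl-1 with europium anti-His antibody binding Bid BH3 peptide; 0% = Mcl-1 plus peptide wells and 100% = peptide-only wells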
Mcl1-Noxa inh: Mcl-1/Noxa interaction inhibition | Q07820 | TR-FRET Mcl-1/Noxa peptide binding, 2 h | inhibition, % at 21.7 µM | hit rate 1.5% among 220,000 | AID 1022;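 active = compounds that cut the protein-peptide binding signal by more than 50% relative to plate controls in a single-dose test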;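 note: His-tagged Mcl-1 with rhodamine Noxa BH3 peptide and terbium anti-His antibody; 0% = Mcl-1 plus Noxa peptide wells and 100% = peptide-only wells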
EBV gp42 block: inhibitors of Epstein-Barr virus glycoprotein 42. Q1HVG2. Fluorescence polarization binding assay, mP read-out. inhibition, % (tested at 21.74 µM). hit rate 0.42% among 220,000; in the data active = inhibition above about 50%
MCL1 BIM primary: MCL1-BIM-BH3 interaction inhibition (human); GST-MCL1 / FITC-Bim-BH3 fluorescence polarization; AID 2057; Q07820; hit rate 0.68% among 320,000; inhibition, % at 10.9 µM;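 active = inhibition above the mean inhibition of all tested compounds plus 3 SD, set per campaign, cut at about 40% in these data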;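 note: 0% = DMSO wells and 100% = unlabeled Bim-BH3 peptide control; higher means more loss of mP so more displacement of Bim peptide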
RBBP9 inhibitor: inhibitors of human serine hydrolase RBBP9 | recombinant RBBP9, FP-Rh probe fluorescence polarization | inhibition, % at 7.94 µM | hit rate 0.2% among 220,000;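 active = inhibition above the campaign mean of all tested compounds plus 3 SD, cut at about 14% in these data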;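 note: plate controls were DMSO wells with RBBP9 for no effect and wells lacking RBBP9 protein for full effect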
Target sequence (O75884 whole entry, looked up): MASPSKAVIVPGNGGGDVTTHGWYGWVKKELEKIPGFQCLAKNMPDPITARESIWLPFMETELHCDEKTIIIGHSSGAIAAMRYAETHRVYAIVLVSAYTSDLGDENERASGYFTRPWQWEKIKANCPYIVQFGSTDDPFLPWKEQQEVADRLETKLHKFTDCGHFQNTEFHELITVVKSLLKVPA
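Test system: recombinant human RBBP9. Quantity: 2.5 µM RBBP9 dispensing solution, before mixing. Detection: FP readout at 525/598 nm. Reagent: Serine-hydrolase probe FP-Rh, 375 nM pre-mixing. Measure: % inhibition. Control set: DMSO-treated enzyme wells and wells lacking RBBP9. Buffer or medium: Tris-NaCl-Pluronic buffer, pH 8.0. Times: preincubation 30 min plus labeling 45 min at 25 °C.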
* marks the source's active call; other numbers are inactive results; x = not tested or not shown.

SMILES	Bim-Mcl-1	Mcl1 Bid PPI	Mcl1-Noxa inh	EBV gp42 block	MCL1 BIM primary	RBBP9 inhibitor
O=C(O)c1[nH]c2ccccc2c1C=NCc1ccccc1Cl	0.0	88.7*	-5.3	-11.6	-0.3	2.0
O=c1[nH]n(Cc2ccccc2)c2ccccc12	x	x	x	x	-2.0	x
O=C(O)CCCN1C(=O)/C(=C/c2cn(-c3ccccc3)nc2-c2cccs2)SC1=S	-1.0	77.7*	86.7*	-225.9	x	-9.3
O=S(=O)(NC1c2cccc3cccc(c23)C1Sc1ncccn1)c1ccccc1 (configuration not stated)	0.0	-11.3	5.1	10.9	6.3	-5.6
COc1cc(NC(=O)COc2ccccc2[N+](=O)[O-])ccc1NC(=O)c1cccs1	-2.0	16.4	57.0*	-5.6	x	-13.6
COc1ccc(N2Cc3cccc(C(=O)NC(C)CCc4ccco4)c3C2=O)cc1 (configuration not stated)	-1.0	-10.3	64.8*	1.7	5.6	-9.2
CN(C)c1cc(Cl)c2nonc2c1N	x	-24.9	19.4	-3.1	10.2	-3.7
CCCCSc1cc(C)nc(N)n1	x	78.8*	36.6	-11.1	10.0	-8.5
CC12CCC(=O)N1C(C(=O)NNC(=O)COc1ccc(Br)cc1)CS2 (configuration not stated)	x	x	x	x	-2.6	x
O=C(O)[C@@H]1[C@@H]2C[C@@H]2CN1c1ncccc1[N+](=O)[O-]	-1.0	-32.2	19.4	10.4	46.9*	0.4
COc1ccc2[nH]c(=O)c(CN(C(=O)C3CCCO3)c3ccc(C)c(C)c3)cc2c1 (configuration not stated)	x	100.4*	-18.4	-4.6	-8.1	-11.6
COc1ccc(N2CCC(CNC(=S)Nc3cccc(C)c3)C2)cc1 (configuration not stated)	3.0	-73.4	72.6*	-0.5	-0.6	-3.7
Cc1ccc(C(=O)NCc2ccco2)o1	x	x	x	x	2.4	x
CC(C(=O)Nc1ccc([N+](=O)[O-])cc1)N1CCN(C/C=C/c2ccccc2)CC1 (configuration not stated)	41.0*	-26.2	12.3	-30.1	0.0	0.1
O=[N+]([O-])c1ccccc1/C=C/C=N/n1c(-c2cc(-c3ccccc3)n[nH]2)n[nH]c1=S	x	-32.6	57.8*	-5.3	-22.5	-4.2
CCCOc1ncnc2c1[nH]c1ccccc12	0.0	-18.1	86.0*	9.6	-0.7	0.6
COCCN(CC(=O)NC1CCCCC1)C(=O)/C=C/C(=O)c1ccc(OC)cc1O	-8.0	32.8	65.8*	-13.6	x	-7.0
CCCCOC(=O)Nc1ccc(C(N)=O)cc1	-6.0	-6.0	12.1	-23.4	2.0	-5.6
O=c1c2ccccc2sn1-c1cc(S(=O)(=O)N2CCOCC2)ccc1N1CCOCC1	-8.0	-26.9	74.8*	-12.6	13.2	44.8*
CCc1nc(C)ccc1OCC(=O)NCCCN(C)C	-3.0	55.0*	32.2	9.5	0.5	-3.3
Cc1cc2c(C)c(C)c(=O)[nH]c2cc1N	-4.0	-19.5	55.3*	-7.3	4.9	-5.8
Cc1ccc(S(=O)(=O)CCC(=O)OC(C)C(=O)N2CCc3ccccc32)cc1 (configuration not stated)	x	x	x	x	-5.9	x
CC1COC(Cn2c3ccccc3c3ccccc32)O1 (configuration not stated)	x	60.6*	17.6	7.9	1.7	2.2
Cc1ccc(S(=O)(=O)N(Cc2ccccc2)c2ccccc2C(=O)N2CCCCC2)cc1	x	x	x	x	-4.7	x
CCc1ccc(NS(=O)(=O)c2ccc3[nH]cc(C(=O)N4CCCCC4)c(=O)c3c2)cc1	0.0	46.3	16.4	0.9	5.2	-10.9
SMILES	Bim-Mcl-1	Mcl1 Bid PPI	Mcl1-Noxa inh	EBV gp42 block	MCL1 BIM primary	RBBP9 inhibitor
Cc1onc(-c2c(Cl)cccc2Cl)c1C(N)=S	-4.0	50.9*	16.3	-10.9	3.9	-5.8
Cc1cc2ccccc2n2c(SCC(=O)NCc3cccs3)nnc12	5.0	6.9	66.5*	-1.5	7.9	5.4
COc1ccc(NS(=O)(=O)c2cc3c(cc2C)N(C(C)=O)CCO3)cc1OC	x	x	x	x	-1.9	x
Nc1nc(Nc2ccccc2F)nc(NCCO)c1[N+](=O)[O-]	x	-22.2	21.4	-6.2	-5.3	0.2
CC(=O)Nc1cccc(NC(=O)c2c(-c3c(Cl)cccc3Cl)noc2C)c1	-3.0	-1.9	67.2*	3.2	4.2	2.6
CC(=O)Nc1nc2n(n1)C(c1ccc(Cl)cc1)C=C(C)N2 (configuration not stated)	-1.0	-27.1	4.5	-4.8	6.6	-5.6
Cc1cc(O)c(-c2cc(C(=O)Nc3sc4c(c3C(=O)NCc3ccco3)CCC4)[nH]n2)cc1C	x	-47.2	70.5*	-13.0	1.1	-9.9
O=C(Nc1ccc(N2CCCC2)cc1)c1ccc(Br)o1	3.0	-9.6	93.9*	7.9	6.1	1.4
CNC(=O)c1sc(-c2ccccn2)nc1C	59.0*	-2.0	7.7	-6.9	7.4	-2.7
CC1=CC(C#N)(C#N)C(C#N)(C#N)C(c2ccccc2)N1 (configuration not stated)	-2.0	-27.2	19.2	113.8*	151.2*	-0.3
COc1ccc(OC)c(C2CC(=O)N3CN(c4ccccc4)CSC3=C2C#N)c1 (configuration not stated)	-4.0	-33.7	26.7	-11.1	-12.5	-6.5
N#C/C(=C\c1cc(Cl)c(OCc2ccc(Cl)cc2)c(Cl)c1)C(N)=O	x	-22.0	20.7	-13.8	3.5	-3.6
O=C(O)c1cc(O)ccc1N=Nc1ccccc1	x	-45.6	5.0	0.5	1.4	-9.3
O=C(Cn1nc(C(=O)O)c2ccccc2c1=O)Nc1ccc2c(c1)C(=O)c1ccccc1C2=O	x	75.4*	80.1*	-0.8	2.3	-3.9
O=[N+]([O-])c1ccc(C(O)C[n+]2ccccc2)cc1 (configuration not stated)	x	x	x	x	-18.9	x
O=C(NCc1cc2ccccc2[nH]1)C1CCC(=O)N(CCCN2CCCC2=O)C1 (configuration not stated)	x	x	x	x	8.4	x
CCOc1ccc(CCNC(=O)CCC(=O)N2CCOc3ccccc32)cc1OCC	x	x	x	x	1.5	x
NC(=S)N/N=C/c1ccc(C(F)(F)F)cc1	0.0	-98.6	13.6	6.1	11.5	-14.9
CC(C)CC1C(C#N)=C(N)OC2=C1C(=O)CC(c1ccccc1)C2 (configuration not stated)	4.0	-29.0	8.0	-12.1	-2.4	-4.4
O=c1o[nH]c(-c2ccccc2)c1-c1ccccc1	x	x	x	x	2.9	x
CCCn1nc(C(=O)Nc2ccc(N3CCOCC3)cc2)c2ccccc2c1=O	x	x	x	x	-2.5	x
COc1cc(NC(=O)COc2ccccc2)c(OC)cc1NC(C)=O	0.0	94.7*	11.2	-5.4	2.4	-0.3
COC(=O)CCC(=O)OC1(C)C(=O)C=C2C=C(C3CC3)N(Cc3ccco3)C=C2C1=O (configuration not stated)	x	-97.4	30.1	26.2	42.0*	x
Cc1c(Br)cc(C(=O)O)c(C)c1C	0.0	12.3	19.7	-13.6	7.6	0.6
CCCCC1=CC2=CC(=O)C(C)(O)C(=O)C2=CO1 (configuration not stated)	x	x	x	x	16.2	x

Screens as filed in PubChem.
